Measured values from ChEMBL document CHEMBL5329156, “Discovery and development of novel substituted monohydrazides as potent antifungal agents” (RSC Med Chem, 2023).
Converted amounts (≈) assume the structure as drawn. The source made the active and inactive calls. The calls are words filed in the database; no cut-off is given here.

Experiments:
Candida albicans [1] = assay: Antifungal activity against Candida albicans ATCC 10231 assessed as fungal growth inhibition by double dilution method; type: functional
Summary of the method: (§1)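 Broth microdilution after CLSI M27-A3/M38-A2 with minor changes. Single colony grown overnight in YPD at 35 °C, 200 rpm. Compound final range 0.06-31.3 µg/mL; incubated 48 h at 35 °C.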

Candida albicans [2] = assay: Antifungal activity against Candida albicans ATCC 64124 assessed as fungal growth inhibition by double dilution method; type: functional
Summary of the method: (§2)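 Broth microdilution after CLSI M27-A3/M38-A2 with minor modifications. A single colony was grown overnight in YPD at 35 °C with shaking at 200 rpm. Cells were mixed 1:1 with compound (final 0.06-31.3 µg/mL, from DMSO stocks) and incubated 48 h at 35 °C.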

Candida albicans [3] = assay: Antifungal activity against itraconazole/fluconazole susceptible Candida albicans ATCC MYA-2876 assessed as fungal growth inhibition by double dilution method; type: functional; summary of the method: as §2
Candida albicans [4] = assay: Antifungal activity against itraconazole/fluconazole resistant Candida albicans ATCC 90819 assessed as fungal growth inhibition by double dilution method; type: functional; summary of the method: as §2
Candida albicans [5] = assay: Antifungal activity against itraconazole/fluconazole susceptible Candida albicans ATCC MYA-2310 assessed as fungal growth inhibition by double dilution method; type: functional; summary of the method: as §2
Candida albicans [6] = assay: Antifungal activity against itraconazole/fluconazole resistant Candida albicans ATCC MYA-1237 assessed as fungal growth inhibition by double dilution method; type: functional; summary of the method: as §2
Candida albicans [7] = assay: Antifungal activity against itraconazole/fluconazole resistant Candida albicans ATCC MYA-1003 assessed as fungal growth inhibition by double dilution method; type: functional; summary of the method: as §2
Nakaseomyces glabratus [8] = assay: Antifungal activity against Candida glabrata ATCC 2001 assessed as fungal growth inhibition by double dilution method; type: functional; summary of the method: as §1
Pichia kudriavzevii [9] = assay: Antifungal activity against Pichia kudriavzevii ATCC 6258 assessed as fungal growth inhibition by double dilution method; type: functional; summary of the method: as §1
Nakaseomyces glabratus [10] = assay: Antifungal activity against Candida glabrata ATCC 22019 assessed as fungal growth inhibition by double dilution method; type: functional; summary of the method: as §1
[Candida] auris [11] = Antifungal activity against Candida auris AR Bank # 0384 assessed as fungal growth inhibition by double dilution method; type: functional; conditions: Candidozyma auris; summary of the method: as §1
[Candida] auris [12] = Antifungal activity against Candida auris AR Bank # 0390 assessed as fungal growth inhibition by double dilution method; type: functional; conditions: Candidozyma auris; summary of the method: as §1
Cryptococcus neoformans = assay: Antifungal activity against Cryptococcus neoformans ATCC MYA-895 assessed as fungal growth inhibition by double dilution method; type: functional; summary of the method: as §1
Aspergillus terreus = assay: Antifungal activity against Aspergillus terreus ATCC MYA-3633 assessed as fungal growth inhibition by double dilution method; type: functional
Aspergillus fumigatus [13] = assay: Antifungal activity against Aspergillus fumigatus NRRL 163 assessed as fungal growth inhibition by double dilution method; type: functional
Aspergillus flavus = assay: Antifungal activity against Aspergillus flavus ATCC MYA-3631 assessed as fungal growth inhibition by double dilution method; type: functional
Aspergillus nidulans = assay: Antifungal activity against Aspergillus nidulans ATCC 38163 assessed as fungal growth inhibition by double dilution method; type: functional
Aspergillus fumigatus [14] = assay: Antifungal activity against Aspergillus fumigatus NRRL 5109 assessed as fungal growth inhibition by double dilution method; type: functional
Aspergillus fumigatus [15] = assay: Antifungal activity against Aspergillus fumigatus NRRL 6113 assessed as fungal growth inhibition by double dilution method; type: functional
[Candida] auris [16] = Antifungal activity against Candida auris AR Bank # 381 assessed as fungal growth inhibition by double dilution method; type: functional; conditions: Candidozyma auris; summary of the method: as §1
[Candida] auris [17] = Antifungal activity against Candida auris AR Bank # 382 assessed as fungal growth inhibition by double dilution method; type: functional; conditions: Candidozyma auris; summary of the method: as §1
[Candida] auris [18] = Antifungal activity against Candida auris AR Bank # 383 assessed as fungal growth inhibition by double dilution method; type: functional; conditions: Candidozyma auris; summary of the method: as §1
[Candida] auris [19] = Antifungal activity against Candida auris AR Bank # 384 assessed as fungal growth inhibition by double dilution method; type: functional; conditions: Candidozyma auris; summary of the method: as §1
[Candida] auris [20] = Antifungal activity against Candida auris AR Bank # 385 assessed as fungal growth inhibition by double dilution method; type: functional; conditions: Candidozyma auris; summary of the method: as §1
[Candida] auris [21] = Antifungal activity against Candida auris AR Bank # 386 assessed as fungal growth inhibition by double dilution method; type: functional; conditions: Candidozyma auris; summary of the method: as §1
[Candida] auris [22] = Antifungal activity against Candida auris AR Bank # 387 assessed as fungal growth inhibition by double dilution method; type: functional; conditions: Candidozyma auris; summary of the method: as §1
[Candida] auris [23] = Antifungal activity against Candida auris AR Bank # 388 assessed as fungal growth inhibition by double dilution method; type: functional; conditions: Candidozyma auris; summary of the method: as §1
[Candida] auris [24] = Antifungal activity against Candida auris AR Bank # 389 assessed as fungal growth inhibition by double dilution method; type: functional; conditions: Candidozyma auris; summary of the method: as §1
[Candida] auris [25] = Antifungal activity against Candida auris AR Bank # 390 assessed as fungal growth inhibition by double dilution method; type: functional; conditions: Candidozyma auris; summary of the method: as §1
Candida duobushaemulonii [26] = assay: Antifungal activity against Candida duobushaemulonii AR Bank # 391 assessed as fungal growth inhibition by double dilution method; type: functional; conditions: Candidozyma duobushaemuli; summary of the method: as §1
Candida duobushaemulonii [27] = assay: Antifungal activity against Candida duobushaemulonii AR Bank # 392 assessed as fungal growth inhibition by double dilution method; type: functional; conditions: Candidozyma duobushaemuli; summary of the method: as §1
[Candida] haemuloni [28] = Antifungal activity against Candida haemulonii AR Bank # 393 assessed as fungal growth inhibition by double dilution method; type: functional; conditions: Candidozyma haemuli; summary of the method: as §1
Candida duobushaemulonii [29] = assay: Antifungal activity against Candida duobushaemulonii AR Bank # 394 assessed as fungal growth inhibition by double dilution method; type: functional; conditions: Candidozyma duobushaemuli; summary of the method: as §1
[Candida] haemuloni [30] = Antifungal activity against Candida haemulonii AR Bank # 395 assessed as fungal growth inhibition by double dilution method; type: functional; conditions: Candidozyma haemuli; summary of the method: as §1
Kodamaea ohmeri = assay: Antifungal activity against Kodamaea ohmeri AR Bank # 396 assessed as fungal growth inhibition by double dilution method; type: functional; summary of the method: as §1
Pichia kudriavzevii [31] = assay: Antifungal activity against Pichia kudriavzevii AR Bank # 397 assessed as fungal growth inhibition by double dilution method; type: functional; summary of the method: as §1
Clavispora lusitaniae = assay: Antifungal activity against Clavispora lusitaniae AR Bank # 398 assessed as fungal growth inhibition by double dilution method; type: functional; summary of the method: as §1
Saccharomyces cerevisiae [32] = assay: Antifungal activity against Saccharomyces cerevisiae AR Bank # 399 assessed as fungal growth inhibition by double dilution method; type: functional; summary of the method: as §1
Saccharomyces cerevisiae [33] = assay: Antifungal activity against Saccharomyces cerevisiae AR Bank # 400 assessed as fungal growth inhibition by double dilution method; type: functional; summary of the method: as §1
Candida albicans [34] = assay: Antibiofilm activity against Candida albicans ATCC 10231 assessed as reduction in biofilm production at 1.96 to 3.9 microg/ml by biofilm formation assay; type: functional, organism-based; conditions: dose 1.96-3.9 µg/ml

Question: `O=C(NNc1cc(F)ccc1F)c1ccccn1` was tested. Which MIC (Candida albicans [1]) did it give?
Answer: 0.12 µg/mL (≈ 0.482 µM)

Question: And the MIC (Candida albicans [2])?
Answer: 1.95 µg/mL (≈ 7.82 µM)

Question: What about the MIC (Candida albicans [3]) of the same molecule?
Answer: 3.9 µg/mL (≈ 15.6 µM)

Question: What about the MIC (Candida albicans [4]) of the same molecule?
Answer: 0.98 µg/mL (≈ 3.93 µM)

Question: And the MIC (Candida albicans [5])?
Answer: 1.95 µg/mL (≈ 7.82 µM)

Question: What about the MIC (Candida albicans [6]) of the same molecule?
Answer: 1.95 µg/mL (≈ 7.82 µM)

Question: What about the MIC (Candida albicans [7]) of the same molecule?
Answer: 0.98 µg/mL (≈ 3.93 µM)

Question: And the MIC (Nakaseomyces glabratus [8])?
Answer: 3.9 µg/mL (≈ 15.6 µM)

Question: And the MIC (Pichia kudriavzevii [9])?
Answer: 0.24 µg/mL (≈ 0.963 µM)

Question: And the MIC (Nakaseomyces glabratus [10])?
Answer: 3.9 µg/mL (≈ 15.6 µM)

Question: And the MIC ([Candida] auris [11])?
Answer: 0.24 µg/mL (≈ 0.963 µM)

Question: What about the MIC ([Candida] auris [12]) of the same molecule?
Answer: 0.98 µg/mL (≈ 3.93 µM)

Question: What about the MIC (Cryptococcus neoformans) of the same molecule?
Answer: 0.49 µg/mL (≈ 1.97 µM)

Question: What about the MIC (Aspergillus terreus) of the same molecule?
Answer: 0.98 µg/mL (≈ 3.93 µM)

Question: What about the MIC (Aspergillus fumigatus [13]) of the same molecule?
Answer: > 31.3 µg/mL

Question: What about the MIC (Aspergillus flavus) of the same molecule?
Answer: 3.9 µg/mL (≈ 15.6 µM)

Question: What about the MIC (Aspergillus nidulans) of the same molecule?
Answer: 0.49 µg/mL (≈ 1.97 µM)

Question: What about the MIC (Aspergillus fumigatus [14]) of the same molecule?
Answer: 15.6 µg/mL (≈ 62.6 µM)

Question: And the MIC (Aspergillus fumigatus [15])?
Answer: > 31.3 µg/mL

Question: What about the MIC ([Candida] auris [16]) of the same molecule?
Answer: 1.95 µg/mL (≈ 7.82 µM)

Question: And the MIC ([Candida] auris [17])?
Answer: 0.24 µg/mL (≈ 0.963 µM)

Question: And the MIC ([Candida] auris [18])?
Answer: 0.49 µg/mL (≈ 1.97 µM)

Question: What about the MIC ([Candida] auris [19]) of the same molecule?
Answer: 1.95 µg/mL (≈ 7.82 µM)

Question: What about the MIC ([Candida] auris [20]) of the same molecule?
Answer: 0.49 µg/mL (≈ 1.97 µM)

Question: What about the MIC ([Candida] auris [21]) of the same molecule?
Answer: 0.12 µg/mL (≈ 0.482 µM)

Question: What about the MIC ([Candida] auris [22]) of the same molecule?
Answer: 0.49 µg/mL (≈ 1.97 µM)

Question: And the MIC ([Candida] auris [23])?
Answer: 0.49 µg/mL (≈ 1.97 µM)

Question: And the MIC ([Candida] auris [24])?
Answer: 0.49 µg/mL (≈ 1.97 µM)

Question: And the MIC ([Candida] auris [25])?
Answer: 0.98 µg/mL (≈ 3.93 µM)

Question: And the MIC (Candida duobushaemulonii [26])?
Answer: 0.49 µg/mL (≈ 1.97 µM)

Question: What about the MIC (Candida duobushaemulonii [27]) of the same molecule?
Answer: 0.24 µg/mL (≈ 0.963 µM)

Question: What about the MIC ([Candida] haemuloni [28]) of the same molecule?
Answer: 0.98 µg/mL (≈ 3.93 µM)

Question: And the MIC (Candida duobushaemulonii [29])?
Answer: 0.24 µg/mL (≈ 0.963 µM)

Question: And the MIC ([Candida] haemuloni [30])?
Answer: 0.24 µg/mL (≈ 0.963 µM)

Question: What about the MIC (Kodamaea ohmeri) of the same molecule?
Answer: 0.12 µg/mL (≈ 0.482 µM)

Question: And the MIC (Pichia kudriavzevii [31])?
Answer: 0.24 µg/mL (≈ 0.963 µM)

Question: And the MIC (Clavispora lusitaniae)?
Answer: 0.49 µg/mL (≈ 1.97 µM)

Question: And the MIC (Saccharomyces cerevisiae [32])?
Answer: 1.95 µg/mL (≈ 7.82 µM)

Question: What about the MIC (Saccharomyces cerevisiae [33]) of the same molecule?
Answer: 1.95 µg/mL (≈ 7.82 µM)

Question: What about the Activity (Candida albicans [34]) of the same molecule?
Answer: inactive
